ChEMBL document CHEMBL4622973, “Discovery of Potent Small-Molecule SIRT6 Activators: Structure-Activity Relationship and Anti-Pancreatic Ductal Adenocarcinoma Activity” (J Med Chem, 2020)
The source made the active and inactive calls. No cut-off for these calls is given here.

What was measured:
[1] = tested on: PANC-1; assay: Antitumor activity against human PANC1 cells xenografted in BALB/c nude mouse assessed as inhibition of tumor growth at 150 mg/kg/day, po for 30 days relative to control; type: functional; details: PANC-1, po, 720 h, read-out: TGI
In short: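 Female BALB/c nude mice, 6-8 weeks old, injected subcutaneously in the right flank with 5×10^6–1×10^7 PANC-1 cells. At 130-150 mm³, mice randomized into 4 groups (n = 6) and dosed orally once daily for 30 days against vehicle. Tumor volume followed over time. Inhibition rate assessed against control.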

[2] = target: NAD-dependent protein deacetylase sirtuin-2 (Homo sapiens, UniProt Q8IXJ6); assay: Inhibition of SIRT2 (unknown origin) by FDL assay
Sequence of NAD-dependent protein deacetylase sirtuin-2 (Q8IXJ6 whole entry): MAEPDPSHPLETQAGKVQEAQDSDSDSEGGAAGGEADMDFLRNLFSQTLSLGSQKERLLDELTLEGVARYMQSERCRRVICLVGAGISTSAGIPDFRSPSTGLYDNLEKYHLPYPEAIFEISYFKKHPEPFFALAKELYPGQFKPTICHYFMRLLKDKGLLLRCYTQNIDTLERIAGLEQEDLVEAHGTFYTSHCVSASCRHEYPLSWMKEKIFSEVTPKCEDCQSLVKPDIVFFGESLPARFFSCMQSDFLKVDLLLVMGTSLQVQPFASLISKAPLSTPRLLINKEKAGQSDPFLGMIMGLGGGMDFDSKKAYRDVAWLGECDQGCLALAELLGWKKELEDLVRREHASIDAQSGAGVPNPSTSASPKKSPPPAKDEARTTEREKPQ
In short: (§1)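 Selectivity testing by FDL assay at concentrations up to 200 µM. SIRT1-2 assays run by an outside contract provider. Values reported as IC50.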

[3] = target: T1, NAD-dependent protein deacylase sirtuin-6 (Homo sapiens, UniProt Q8N6T7); assay: Binding affinity to N-terminal his-tagged human SIRT6 expressed in Escherichia coli M15 [pREP4] by SPR assay
T1 sequence (Q8N6T7 whole entry): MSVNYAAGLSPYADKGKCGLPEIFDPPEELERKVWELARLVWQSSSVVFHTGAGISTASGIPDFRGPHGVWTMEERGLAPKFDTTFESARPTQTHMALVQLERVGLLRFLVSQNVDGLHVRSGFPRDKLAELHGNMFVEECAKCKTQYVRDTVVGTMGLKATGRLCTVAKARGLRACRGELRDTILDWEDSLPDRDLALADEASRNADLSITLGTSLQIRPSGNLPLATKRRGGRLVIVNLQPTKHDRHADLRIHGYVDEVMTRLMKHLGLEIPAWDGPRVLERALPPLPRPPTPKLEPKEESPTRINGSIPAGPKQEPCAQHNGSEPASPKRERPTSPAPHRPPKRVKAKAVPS

[4] = tested on: PANC-1; assay: Antiproliferative activity against human PANC1 cells assessed as reduction in cell viability incubated for 72 hrs by MTT assay; type: functional, cell-based
In short: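 PDAC cells grown in DMEM or RPMI1640 with 10% FBS and penicillin/streptomycin at 37 °C, 5% CO2. Plated in triplicate, then treated with a concentration series for 72 h. Viability read by MTT. IC50 calculated from dose-response curves.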

[5] = tested on: PANC-1; assay: Antitumor activity against human PANC1 cells xenografted in BALB/c nude mouse assessed as inhibition of tumor cell proliferation by measuring reduction in Ki67+ cells at 150 mg/kg/day, po for 30 days by IHC analysis; type: functional, organism-based
In short: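 PANC-1 subcutaneous xenografts in female BALB/c nude mice dosed orally for 30 days. Tumor tissue taken and stained by immunohistochemistry for Ki-67-positive cells, compared with vehicle.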

[6] = Half life in Sprague-Dawley rat at 2 mg/kg, iv after 0.25 to 24 hrs by LC-MS/MS analysis; type: ADME, organism-based; details: in vivo
In short: (§2)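 Male Sprague-Dawley rats, 6-8 weeks old. Dosing solution of 10 (PO) or 2 (IV) mg/mL in 5% DMSO, 10% Solutol and 85% saline, pH 7. Blood taken by cardiac puncture at 0.083–24 h (PO) or 0.25–24 h (IV). Plasma levels measured by LC-MS/MS. Values are mean ± SD, n = 3.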

[7] = tested on: MIA PaCa-2; assay: Inhibition of cell migration of human MIAPaCa2 cells at 10 umol/L incubated for 24 hrs by inverted microscopy relative to control; type: functional; details: MIA PaCa-2, 24 h
In short: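 PDAC cells are grown to a confluent monolayer at 37 °C in 5% CO2. The monolayer is scratched with a 200 μL pipette tip to make a gap of constant width, then washed with PBS. Cells are exposed to a range of compound concentrations. They are imaged by inverted microscope after 24 h. Migrated cells are counted by hand, and inhibition is expressed relative to untreated wells (100%).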

[8] = tested on: PANC-1; assay: Inhibition of colony formation in human PANC1 cells incubated for 9 to 18 days by crystal violet staining based assay; type: functional, cell-based
In short: (§3)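 Cells are seeded per well at the line-specific density: BXPC-3 750, PANC-1 500, AsPC-1 2200, MIAPaCa-2 500. Compound at several concentrations is added after 24 h. Incubation runs 9–18 days (BXPC-3 18 days, PANC-1 14 days). Cells are then fixed with 4% paraformaldehyde and stained with crystal violet, and colonies of more than 50 cells are counted.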

[9] = target: T1, NAD-dependent protein deacylase sirtuin-6; assay: […] in human BxPC3 cells assessed as reduction in H3K9ac levels incubated for 72 hrs by Western blot analysis; type: cell-based; details: BXPC-3
In short: (§4)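 Cells incubated 72 h with various compound concentrations; whole-cell RIPA lysates with protease inhibitors, BCA-normalised, separated on 12% SDS-PAGE, transferred to PVDF, blocked in 5% milk or BSA. Probed 10 h at 4 °C with antibodies to SIRT6, acetyl-H3K9/K18/K56, total H3, Lin28b, Myc, IGF2BP3, β-actin; HRP secondary, chemiluminescent detection.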

[10] = target: T1, NAD-dependent protein deacylase sirtuin-6; assay: […] in human BxPC3 cells assessed as reduction in H3K56ac levels incubated for 72 hrs by Western blot analysis; type: cell-based; details: BXPC-3; in short: as §4
[11] = target: T1, NAD-dependent protein deacylase sirtuin-6; assay: […] in human BxPC3 cells assessed as reduction in H3K18ac levels incubated for 72 hrs by Western blot analysis; type: cell-based; details: BXPC-3; in short: as §4
[12] = AUC (0 to infinity) in Sprague-Dawley rat at 2 mg/kg, iv after 0.25 to 24 hrs by LC-MS/MS analysis; type: ADME, organism-based; set-up: dose 2 mg/kg, route intravenous, time infinity; details: in vivo; in short: as §2
[13] = Tmax in Sprague-Dawley rat at 2 mg/kg, iv after 0.25 to 24 hrs by LC-MS/MS analysis; type: ADME, organism-based; details: in vivo
In short: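 Male Sprague-Dawley rats, 6–8 weeks old, received a single dose of 10 mg/kg p.o. or 2 mg/kg i.v. The vehicle was 5% DMSO, 10% Solutol and 85% saline at pH 7. Blood was taken by cardiac puncture at 0.083–24 h (p.o.) or 0.25–24 h (i.v.), and plasma was measured by LC-MS/MS. Values are mean ± SD, n = 3.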

[14] = target: Histone deacetylase 9 (Homo sapiens, UniProt Q9UKV0); assay: Inhibition of HDAC9 (unknown origin) by FDL assay; in short: as §1
Sequence of Histone deacetylase 9 (Q9UKV0 whole entry): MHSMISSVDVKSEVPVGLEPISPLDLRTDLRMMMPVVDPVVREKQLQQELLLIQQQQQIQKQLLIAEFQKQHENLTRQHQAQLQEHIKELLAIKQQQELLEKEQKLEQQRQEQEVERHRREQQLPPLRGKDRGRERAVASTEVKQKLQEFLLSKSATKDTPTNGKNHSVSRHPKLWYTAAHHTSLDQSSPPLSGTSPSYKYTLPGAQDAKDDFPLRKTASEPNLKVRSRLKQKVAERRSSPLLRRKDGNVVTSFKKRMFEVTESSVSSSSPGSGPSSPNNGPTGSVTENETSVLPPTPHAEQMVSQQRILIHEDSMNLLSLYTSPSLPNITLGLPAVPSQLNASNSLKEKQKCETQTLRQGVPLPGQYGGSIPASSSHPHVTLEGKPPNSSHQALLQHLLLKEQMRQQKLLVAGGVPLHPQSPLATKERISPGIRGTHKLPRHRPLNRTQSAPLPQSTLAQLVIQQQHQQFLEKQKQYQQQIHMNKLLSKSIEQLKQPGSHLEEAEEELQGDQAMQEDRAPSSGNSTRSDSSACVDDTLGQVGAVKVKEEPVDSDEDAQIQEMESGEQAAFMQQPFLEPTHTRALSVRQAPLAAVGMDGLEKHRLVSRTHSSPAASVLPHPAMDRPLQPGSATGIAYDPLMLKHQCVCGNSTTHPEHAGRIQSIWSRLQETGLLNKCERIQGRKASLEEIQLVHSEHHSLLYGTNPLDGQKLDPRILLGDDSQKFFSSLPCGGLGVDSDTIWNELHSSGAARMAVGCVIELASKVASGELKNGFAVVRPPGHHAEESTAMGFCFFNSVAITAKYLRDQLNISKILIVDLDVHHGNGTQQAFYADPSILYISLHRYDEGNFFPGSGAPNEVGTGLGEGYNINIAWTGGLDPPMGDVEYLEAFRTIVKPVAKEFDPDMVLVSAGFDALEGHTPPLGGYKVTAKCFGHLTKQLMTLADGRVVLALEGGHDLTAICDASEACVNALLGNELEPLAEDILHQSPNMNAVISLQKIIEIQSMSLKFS

[15] = target: T1, NAD-dependent protein deacylase sirtuin-6; assay: Binding affinity to N-terminal his-tagged human SIRT6 expressed in Escherichia coli M15 [pREP4] assessed as change in melting temperature at 20 uM by SYPRO orange dye based DSF assay
[16] = AUC (0 to t) in Sprague-Dawley rat at 2 mg/kg, iv after 0.25 to 24 hrs by LC-MS/MS analysis; type: ADME, organism-based; details: in vivo; in short: as §2
[17] = target: T1, NAD-dependent protein deacylase sirtuin-6; assay: In-vivo activation of SIRT6 in BALB/c nude mouse xenografted with human PANC1 cells assessed as reduction in H3K9Ac expression at 150 mg/kg/day, po for 30 days by IHC analysis; type: functional, organism-based; details: PANC-1
In short: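 Female BALB/c nude mice (6–8 weeks) bearing subcutaneous PANC-1 xenografts (5×10⁶–1×10⁷ cells, right flank), randomised at 130–150 mm³ tumours; oral dosing daily for 30 days versus vehicle (n=6). Tumour tissue stained by immunohistochemistry.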

[18] = tested on: ASPC1; assay: Inhibition of colony formation in human AsPC1 cells incubated for 9 to 18 days by crystal violet staining based assay; type: functional, cell-based; in short: as §3
[19] = tested on: BXPC-3; assay: Inhibition of colony formation in human BxPC3 cells incubated for 9 to 18 days by crystal violet staining based assay; type: functional, cell-based; in short: as §3
[20] = species on record: Homo sapiens; assay: Antiproliferative activity against human OCUT-2C cells assessed as reduction in cell viability incubated for 72 hrs by MTT assay; type: functional, cell-based

IC50 [2]: > 200 µM | Kd [3]: 5.52 µM | IC50 ([4]; PANC-1, 72 h): 4.13 µM | t1/2 [6]: 9.06 h | inhibition [9]: Dose-dependent effect | inhibition [10]: Dose-dependent effect | inhibition [11]: Dose-dependent effect | AUC [12]: 3381.49 ng·mL·h | Tmax [13]: 4.8 min | IC50 [14]: > 200 µM | ΔTm [15]: 1.01 °C | AUCt [16]: 3326.13 ng·mL·h | Activity [17]: Active
Compound: O=C(NC(c1ccccc1)c1ccccc1)c1cc(-c2cc3ccccc3o2)nc2ccccc12
inhibition in vivo at 150 mg/kg/day [1]: 90.2% | Activity [4]: Dose-dependent effect | Activity [5]: Active | inhibition at 10 µM [7]: 57.2% | inhibition [8]: Dose-dependent effect | inhibition [18]: Dose-dependent effect | inhibition [19]: Dose-dependent effect | Activity [20]: Active
